# Screening results as filed in PubChem BioAssay.
# UHRF1 MBD2 ctr = UHRF1 methylated DNA binding inhibitors, primary screen, counter-screen for MBD2 inhibitor project, biochemical, TR-FRET, human UHRF1, single concentration | E3 ubiquitin-protein ligase UHRF1 (Homo sapiens), Q96T88 | actives 0.75% (n = 370,000) | AID 687016, 2013 | inhibition, % at 4.4 µM | UHRF1 binding to methylated oligo; in the data active = inhibition above about 21%;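 also: UHRF1 SRA domain binding a hemimethylated CpG hairpin DNA probe; 0% = median of test compound wells and 100% = reference inhibitor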
# LEDGF integ inh = blockers of LEDGF/p75-dependent integrase strand transfer – biochemical, TR-FRET, high throughput, primary screen; inhibition, % at 3.7 µM; actives 0.64% (n = 370,000); HIV-1 integrase (with human LEDGF/p75); TR-FRET IN-LEDGF/p75 DNA integration, Eu/Cy5;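 active = inhibition above the screen-wide mean plus 3 SD, cut at about 13% in these data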;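 also: signal is the Cy5 over europium emission ratio at 671 and 618 nm; 0% = plate median of compound wells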
# TDP2 absorb = human TDP2 enzyme inhibitors, primary screen, biochemical, epi absorbance, recombinant enzyme; T5PNP hydrolysis, p-nitrophenol absorbance 415 nm; inhibition, % at 12.8 µM; actives 0.34% (n = 370,000);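 active = inhibition above the mean of all tested compounds plus 3 SD, set per campaign, cut at about 25% in these data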;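 also: 0% = DMSO with enzyme and 100% = buffer with substrate but no TDP2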
#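 System – recombinant human TDP2 · Amount – 120 nM TDP2 per well · Buffer or medium – Mg2+-containing Tris-HCl buffer, pH 7.5 · Reagent – T5PNP substrate, 5 mM · Dosing – 12.8 µM single point, 1% DMSO · Incubation – 2 h at 37 °C · Measured by – epi absorbance · Read-out basis – percent inhibition · Benchmarks – high control without enzyme, low control DMSO plus TDP2 · Repeats – singlicate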
# MBD2 inh = inhibitors of MBD2 binding to methylated DNA, primary screen, biochemical, TR-FRET, DNA-binding domain, human. MBD2 binding to methylated oligonucleotide. inhibition, % at 4.4 µM. actives 0.31% (n = 370,000). AID 686964, 2013; in the data active = inhibition above about 13%
# Target sequence (Q9UBB5 whole entry, looked up, the tested form may be a part): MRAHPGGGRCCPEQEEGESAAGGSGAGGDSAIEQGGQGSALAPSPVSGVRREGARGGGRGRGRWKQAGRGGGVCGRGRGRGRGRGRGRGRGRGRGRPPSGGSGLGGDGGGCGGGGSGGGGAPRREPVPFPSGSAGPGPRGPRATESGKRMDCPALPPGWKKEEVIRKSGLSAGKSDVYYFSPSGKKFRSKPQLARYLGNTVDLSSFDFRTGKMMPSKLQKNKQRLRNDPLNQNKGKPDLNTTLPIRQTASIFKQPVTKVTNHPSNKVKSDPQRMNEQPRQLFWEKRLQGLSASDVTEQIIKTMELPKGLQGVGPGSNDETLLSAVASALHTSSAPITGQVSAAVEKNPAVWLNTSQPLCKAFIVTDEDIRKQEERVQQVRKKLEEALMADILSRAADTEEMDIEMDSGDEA
# TDP2 confirm = human TDP2 enzyme inhibitors, retest, confirmation, biochemical, epi absorbance, recombinant enzyme. AID 743263, 2014. inhibition, % at 12.8 µM. actives 22% (n = 1,100). shares compounds with TDP2 absorb. absorbance read-out; in the data active = inhibition above about 25%;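 also: 0% = vehicle with enzyme and 100% = no enzyme buffer only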
# * = called active by the depositor; x = not tested or not shown. This is a sample that favours compounds with a hit; in the whole collection about 1.6% have one here.
SMILES,UHRF1 MBD2 ctr,LEDGF integ inh,TDP2 absorb,MBD2 inh,TDP2 confirm
O=C(N/N=C/c1ccc(-c2ccccc2[N+](=O)[O-])o1)c1cccnc1,-6,5,36*,-5,16
CC(C)C(NC(=O)c1ccc(C(C)(C)C)cc1)C(=O)OCC(=O)NC(=O)Cc1ccccc1 (stereo not given),1,1,-8,0,x
O=C(c1ccccc1)c1ccc(C(=O)N2CCCC(C(F)(F)F)C2)cc1 (stereo not given),1,0,-14,-2,x
CCOC(=O)C1(Cc2ccccc2)CCCN(CCCn2cccn2)C1 (stereo not given),0,4,9,-6,x
CC(C)Oc1ccc(S(=O)(=O)N2CCOCC2)cc1NC(=O)Cc1c(F)cccc1Cl,0,2,29*,2,0
C=CCOC(=O)C1=C(C)NC2(O)c3ccccc3C(=O)C12O (stereo not given),-7,2,43*,-9,22
Cc1n[nH]c(=S)n(NC(=O)CC(=O)Nn2c(=S)[nH]nc(C)c2=O)c1=O,-12,-33,-2,-5,x
NC(=O)NC(Cc1ccccc1)C(=O)NCC1(N2CCCCC2)CCCCC1 (stereo not given),1,1,1,0,x
O=C(Nc1ccc(NC(=O)c2ccco2)cc1)c1ccco1,1,4,28*,-1,9
COc1cc(CN2CCN(Cc3cccc(OC)c3OC)CC2)cc(OC)c1,1,-3,26*,-5,6
COc1ccc(-n2c(N)c(C(=O)NCc3ccco3)c3nc4ccccc4nc32)cc1,-7,6,27*,-9,3
CCOc1ccc(NC(=O)c2cccc3c2C(=O)N(CCOC)C3)cc1,0,-1,7,6,x
CC(C)(C)c1ccc(C(=O)NCCCNC(=O)c2ccco2)cc1,-1,0,28*,-2,-9
CCOc1cc(NC(=S)NC)c(OCC)cc1NC(=O)c1ccco1,0,-1,-2,-5,x
COc1cc(CN2CC(C)OC(C)C2)cc(OC)c1 (stereo not given),16,2,24*,3,4
CC(C(=O)Nc1ccc2c(c1)OCCO2)N(c1ccccc1)S(C)(=O)=O (stereo not given),2,-3,0,-2,x
COc1ccccc1C(=O)Nc1nc(C)cc(C)n1,1,-3,25*,3,1
O=C(O)CN1C(=O)/C(=C\c2cc(Br)ccc2OCc2ccc(Cl)cc2)SC1=S,-4,0,26*,1,17
O=C(NNc1c(Cl)cccc1Cl)c1sccc1Cl,-1,4,10,-6,x
O=[N+]([O-])c1ccc(CN2CCN(c3ccccc3Cl)CC2)o1,1,6,27*,-3,18
CC(C(=O)N1CCN(C(=O)c2ccco2)CC1)n1sc2ccccc2c1=O (stereo not given),2,0,22,-2,x
CCN1CCN(CC(=O)Nc2ccc(C(C)=O)cc2)CC1,-1,0,38*,-2,-3
COc1ccc(C#Cc2ccc3c(c2)O[C@H](CN(C)S(=O)(=O)c2ccccc2F)[C@H](C)CN([C@H](C)CO)S3(=O)=O)cc1,1,-3,-2,0,x
Cc1ccccc1NC1=C/C(=N\S(=O)(=O)c2cccs2)c2ccccc2C1=O,-2,47*,62*,-5,75*
COc1cccc(C(C2=C(O)CC(C)(C)CC2=O)C2C(=O)CC(C)(C)CC2=O)c1 (stereo not given),-1,1,-4,2,x
SMILES,UHRF1 MBD2 ctr,LEDGF integ inh,TDP2 absorb,MBD2 inh,TDP2 confirm
CCOc1ccc2nc(SCC(=O)NCC3CCCO3)c(C#N)cc2c1 (stereo not given),7,3,27*,3,-2
CCN(c1ccccc1)c1cc2ccccc2c(=O)[nH]1,-5,12,28*,-2,76*
CS(=O)(=O)c1nc(S(=O)(=O)c2ccc(Cl)cc2)c(NCCCN2CCOCC2)s1,-3,2,27*,2,1
N#CC1=C(N)Oc2n[nH]c(-c3cccnc3)c2C1c1cc(F)ccc1F (stereo not given),-5,2,52*,2,-12
CN1CCN(CCOCCOc2ccc(Br)cc2Cl)CC1,1,0,29*,2,8
Cc1ccc(S(=O)(=O)c2nc(-c3ccco3)oc2N2CCC(C)CC2)cc1,-1,-2,-3,-10,x
COCCn1c(=S)[nH]c2cc(C(=O)NCc3ccc(F)cc3)ccc2c1=O,-1,-2,4,1,x
COc1ccc(OCC(=O)NNC(=O)c2cccnc2)cc1,2,-1,1,4,x
CCOc1cc(CN2CCc3c([nH]c4ccccc34)C2)ccc1OC,-2,-1,5,2,x
O=C(C(=O)N1CCC(Cc2ccccc2)CC1)c1cccs1,4,1,-11,9,x
CCCC(=Nc1ccccc1)C1=C(O)C(C(=O)OC)C(C)(C)CC1=O (stereo not given),-1,0,-9,-2,x
Cc1ccccc1C(=O)NNC(=S)NC(=O)c1ccc(Cl)cc1Cl,-9,1,8,-5,x
O=C1NC(c2cccc3ccccc23)Nc2ccc(Cl)cc21 (stereo not given),2,-6,9,2,x
COc1cc(C=Nc2cccc(C)c2)c(O)c([N+](=O)[O-])c1,-7,0,0,-12,x
Cc1ccc(/C([O-])=C(/C(=S)NCc2ccccc2)[n+]2cccc(CO)c2)cc1[N+](=O)[O-],-2,5,26*,-7,1
CC(=O)Nc1ccc(CN2CCCN(C)CC2)cc1,-1,1,27*,2,-2
Cc1ccc(NC(=O)C2CCN(c3nnc(-n4cccc4)s3)CC2)c(C)c1,0,1,2,-2,x
COc1ccc(C2=NN(C(=O)CCC(=O)O)C(c3ccc(OC)c(OC)c3)C2)cc1 (stereo not given),0,3,25*,3,8
CC(C)N(Cc1ccccc1)C(=S)NC(=O)C1(C)CC1(Cl)Cl (stereo not given),-3,6,25*,0,5
CCCCCCC1CC(CSc2ncn[nH]2)OC1=O (stereo not given),4,-1,7,2,x
Cc1cc(C)c(S(=O)(=O)NCc2cn3c(C)csc3n2)cc1C,-1,-3,13,2,x
Cc1ccc(-c2csc3nc4ccc(C(=O)NCCO)cc4c(=O)n23)cc1,-2,1,-2,-4,x
